Assays:
TET2 [1] = assay: Total TET activity; format: cell-based, human; conditions: inhibitor 10 nM for 1 hr prior to FLT3L stimulation for 30 minutes; CD34+ stem/early progenitors; three biological replicates
In short: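 Healthy-donor CD34+ cells, CliniMACS-purified, cultured 4 days in IMDM, 20% human serum, TPO/FLT3L/IL-3/IL-6 (20 ng/mL each), SCF 100 ng/mL. Cytokine-washed, held 4 hrs in IMDM/1% BSA, inhibitor 1 hr, then FLT3L (100 ng/ml) 30 min. Nuclear lysates (Bradford-normalised) on 5-mC-coated wells, 5-hmC detected fluorometrically. Standard curve 0–2 ng, ng/min/mg. Unstimulated and stimulated controls; mean ± SEM, three biological replicates.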

TET2 [2] = assay: TET2 activity and 5-hmC levels upon TPO or G-CSF stimulation; format: cell-based; conditions: Fig. S1A-D
In short: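 Total TET activity was measured in nuclear lysates, with protein quantified by Bradford assay, using a fluorescence ELISA in which plate-coated 5-mC substrate is converted to 5-hmC and detected with an anti-5-hmC antibody. 5-hmC content was measured on 200 ng DNA per assay and expressed as a percentage of total DNA.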

Molecule | Effect on FLT3L-stimulated TET2 activity (TET2 [1]) | 5hm-C levels upon cytokine stimulation (TET2 [2]) | TET2 activity upon cytokine stimulation (TET2 [2])
CC(C)(C)c1cc(NC(=O)Nc2ccc(-c3cn4c(n3)sc3cc(OCCN5CCOCC5)ccc34)cc2)no1 [AC2220] | Inhibition of TET2 activity | – | –
TPO: cytokine thrombopoietin | – | increased | increased
CNC(=O)c1cc(Oc2ccc(NC(=O)Nc3ccc(Cl)c(C(F)(F)F)c3)cc2)ccn1 [Sorafenib] | Inhibition of TET2 activity | – | –
G-CSF: cytokine granulocyte colony stimulation factor (protein, UniProt P09919 31-207, looked up) Granulocyte …: TPLGPASSLPQSFLLKCLEQVRKIQGDGAALQEKLVSECATYKLCHPEELVLLGHSLGIPWAPLSSCPSQALQLAGCLSQLHSGLFLYQGLLQALEGISPELGPTLDTLQLDVADFATTIWQQMEELGMAPALQPTQGAMPAFASAFQRRAGGVLVASHLQSFLEVSYRVLRHLAQP | – | increased | increased
